MLL AF4-AF9 inh: inhibitors of AF4 peptide binding to AF9, primary screen, biochemical, AlphaScreen, biotin-AF4 peptide, FLAG-AF9, single point | inhibition, % at 10 µM | hit rate 0.47% among 350,000 | AID 651704, 2012;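 active = every replicate reaching a set inhibition limit, whatever the replicate mean, cut at about 25% in these data; inconclusive = mean inhibition reaches that limit but some replicates miss it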;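 note: 0% = plate neutral control median and 100% = total signal loss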
FN deposit inh: inhibitors of fibronectin matrix deposition, primary screen, AH1F cells, Alexa488-fibronectin fluorescence, plate reader; AH1F fibroblasts, overnight; inhibition, % at 12.6 µM; hit rate 0.086% among 350,000; AID 743247, 2014;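 active = mean inhibition across replicates of 30% or more, regardless of how many single replicates reach that level; inconclusive = mean under 30% yet at least half of replicates reach 30%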;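 note: positive control wells lacked labelled fibronectin entirely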
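Schedule: 1 h cell adhesion before compound, then overnight fibronectin incubation; test system: AH1F fibroblast monolayer depositing Alexa488-labelled fibronectin into matrix; quantity: 10000 AH1F cells per well; probe or stimulus: fluorescent fibronectin at 24 nM final; signal: fluorescence, ex 485 nm, em 525 nm; evaluation: percent inhibition as loss of matrix-bound fibronectin fluorescence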
RAD54 branch: inhibitors of human RAD54 branch migration, primary screen, biochemical, fluorescence, single point | DNA repair and recombination protein RAD54-like (Homo sapiens), Q92698 | RAD54 Holliday junction branch migration, FAM/BHQ fluorescence | inhibition, % at 10.4 µM | hit rate 0.14% among 360,000 | AID 602329, 2012;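 active = mean normalized replicate activity at least 40 and at least half of replicates scoring 40 or more; inconclusive = only one of the two criteria met; inactive = mean below 40 and under half of replicates reaching 40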;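 note: 0% = median of neutral control wells and 100% = median of positive control wells; inhibitors cause a drop in the FAM fluorescence signal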
Target sequence (Q92698 whole entry, looked up): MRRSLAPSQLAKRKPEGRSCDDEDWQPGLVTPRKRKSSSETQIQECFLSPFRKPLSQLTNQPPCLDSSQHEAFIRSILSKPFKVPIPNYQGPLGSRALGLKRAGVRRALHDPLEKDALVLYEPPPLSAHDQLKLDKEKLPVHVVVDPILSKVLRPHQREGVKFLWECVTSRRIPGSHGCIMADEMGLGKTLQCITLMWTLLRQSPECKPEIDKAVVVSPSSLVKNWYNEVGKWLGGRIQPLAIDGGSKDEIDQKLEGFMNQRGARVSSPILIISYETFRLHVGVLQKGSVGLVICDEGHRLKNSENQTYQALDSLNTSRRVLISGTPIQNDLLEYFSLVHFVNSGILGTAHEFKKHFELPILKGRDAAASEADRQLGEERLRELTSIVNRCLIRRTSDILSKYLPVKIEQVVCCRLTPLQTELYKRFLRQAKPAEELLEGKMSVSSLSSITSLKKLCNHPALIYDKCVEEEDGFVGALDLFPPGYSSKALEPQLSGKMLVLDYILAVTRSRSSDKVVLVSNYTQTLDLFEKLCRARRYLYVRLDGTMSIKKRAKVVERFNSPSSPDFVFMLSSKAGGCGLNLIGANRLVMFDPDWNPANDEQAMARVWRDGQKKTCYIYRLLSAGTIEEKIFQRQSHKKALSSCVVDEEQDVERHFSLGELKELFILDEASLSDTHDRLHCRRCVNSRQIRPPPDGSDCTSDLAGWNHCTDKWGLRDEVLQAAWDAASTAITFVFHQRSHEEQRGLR
N-glyco inh: increase of ERlucT glycosylation luciferase signal, primary screen, N-linked glycosylation inhibitor project, D54 ERlucT cells, luminescence, set 2 | hit rate 0.23% among 360,000 | AID 588692, 2011 | D54 ERlucT glycosylation luciferase reporter, 24 h; percent of 100 nM tunicamycin response | reporter increase, % at 12.5 µM;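 active = mean luciferase reporter signal, scaled so untreated is 0 and the glycosylation-blocking control 100, at or above a set limit in every replicate; inconclusive = mean reaches the limit but not every replicate does; inactive = mean below the limit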;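 note: luciferase carries N-glycosylation sites so blocking glycosylation raises the light; 0% = median of neutral control wells and 100% = median of 100 nM tunicamycin wells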
RAD52 inh: RAD52 DNA annealing inhibitors, primary screen, biochemical, FRET, single point, set 2; hit rate 0.46% among 360,000; DNA repair protein RAD52 homolog (Homo sapiens), P43351; AID 651710, 2012; inhibition, % at 18.7 µM; recombinant RAD52 DNA annealing, FRET fluorescence;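 active = every replicate showing at least 50% inhibition; inconclusive = mean inhibition at least 50% but not in every replicate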
* = called active by the depositor; ? = inconclusive; · = no result given. Hits are enriched below; roughly 0.92% of the tested compounds scored in any of these assays.

SMILES | MLL AF4-AF9 inh | FN deposit inh | RAD54 branch | N-glyco inh | RAD52 inh
Cc1ccc(S(=O)(=O)N(C)C[C@H]2Oc3ccc(NC(=O)Cc4ccccc4)cc3C(=O)N([C@@H](C)CO)C[C@@H]2C)cc1 | 1 | · | 10 | · | 15
Nc1cc2c(cc1Br)-c1c(C(=O)O)cccc1C2O (centres undefined) | -1 | 0 | · | 35* | -4
COc1ccc(-c2cn(CC[C@H]3CC[C@@H](NC(=O)Cc4ccccn4)[C@@H](CO)O3)nn2)cc1 | 2 | · | 5 | · | -15
COc1ccccc1-c1ccc2n(c1=O)C[C@H]1[C@H](CO)[C@@H](C(=O)N3CCCCC3)N(C)[C@@H]21 | -1 | · | -2 | · | 1
CC#CC[N+](C)(C)CCCCCCCCCCCC | 3 | 9 | 9 | 1 | 29
C[C@H](CO)N1C[C@H](C)[C@@H](CN(C)S(C)(=O)=O)Oc2ccc(NS(=O)(=O)c3ccccc3)cc2CC1=O | 4 | · | 0 | · | 1
COc1ccc(CN(C)C[C@@H]2OCCCC[C@@H](C)Oc3ccc(NS(=O)(=O)c4ccc(Cl)cc4)cc3C(=O)N([C@@H](C)CO)C[C@@H]2C)cc1 | 1 | 0 | -9 | · | 56*
COc1cc(C2c3[nH]c4ccccc4c3CC3COC(=O)N32)cc(OC)c1O (centres undefined) | 2 | 4 | · | 36* | -5
CC(CN1CCN(CCOCCO)CC1)CN1c2ccccc2Sc2ccc(Cl)cc21 (centres undefined) | 20 | -4 | 12 | -5 | 12
COc1ccccc1-c1c(C)nn2c(N3CCCCCC3)cc(C)nc12 | 6 | -2 | 6 | -8 | 12
CNC(=O)c1cccc(NC(=O)c2ccccc2OCc2ccccc2)c1 | -1 | -18 | -4 | 27* | -13
COc1ccc(CC(N)c2csc(NC(=O)Nc3ccccc3Oc3ccccc3)n2)cc1 (centres undefined) | 5 | -5 | -9 | -3 | 77*
CC(=O)NC(c1cc(Cl)c2cccnc2c1O)C1CC1 (centres undefined) | 1 | 14 | 15 | -11 | -6
C[C@@H]1CN([C@H](C)CO)C(=O)c2cc(/C=C/c3ccccc3)cnc2O[C@@H]1CN(C)C(=O)c1cnccn1 | 0 | 2 | 3 | · | 2
CN1/C(=C/C=C(/C#N)C(N)=O)C(C)(C)c2ccccc21 | · | · | -15 | 26* | ·
CCOc1ccc(-n2nc3c(Cl)nnc(C)c3c2C)cc1 | 58* | -6 | -1 | 3 | -15
COc1ccc(C(=O)O/N=C/c2c(C(F)(F)F)nn(C)c2SCc2ccccc2Cl)cc1 | · | -1 | -2 | 53* | ·
CC(C)[C@H]1CC=CC[C@@H](C)Oc2ccccc2C(=O)N(C)[C@H](C)C(=O)N1 (mixture of isomers) | · | -4 | · | · | ·
Cc1c(C)n(CC(O)CN2CCCCCC2)c2ccccc12 (centres undefined) | · | · | -8 | -1 | ·
COc1ccc(CNCCC(c2ccc(OC(C)C)cc2)c2ccccc2OC)cc1 (centres undefined) | 13 | 4 | · | -15 | -46
C[C@@H]1CCCCO[C@@H](CN(C)Cc2ccc(C(F)(F)F)cc2)[C@H](C)CN([C@@H](C)CO)C(=O)c2cc(N(C)C)ccc2O1 | 32* | · | -4 | · | -9
CCCC#Cc1cnc2c(c1)C(=O)N([C@@H](C)CO)C[C@H](C)[C@H](CN(C)C(=O)NCCC)O2 | -7 | · | -2 | · | -8
COc1cc(/C=C/c2onc(C)c2[N+](=O)[O-])cc(OC)c1OC | -2 | 16 | · | 37* | -44
COC(=O)c1ccc(N2CCc3ccccc32)c([N+](=O)[O-])c1 | 33* | 1 | -7 | -2 | -2
C[C@@H]1CN([C@H](C)CO)C(=O)c2cc(NC(=O)C3CCCCC3)ccc2O[C@H]1CN(C)Cc1ccc(C(=O)O)cc1 | -3 | · | 8 | · | -6
SMILES | MLL AF4-AF9 inh | FN deposit inh | RAD54 branch | N-glyco inh | RAD52 inh
COc1ccc2c3c(n(C)c2c1)[C@H](CO)N(C(=O)Cc1ccccn1)CC31CN(CC2CCOCC2)C1 | 0 | · | · | · | 5
COc1cc2nc(N(CCCN(C)C)C(=O)c3ccc(S(=O)(=O)N(C)C4CCCCC4)cc3)sc2cc1OC | 10 | 4 | 23 | -4 | 45
CC(=O)N(c1ccccc1C)C1CCCC1 | 1 | -1 | -3 | 1 | -35
COc1ccc2c(c1)OC[C@H]1[C@H]2N2C(=O)c3cc(OC)c(OC)cc3NC(=O)[C@@]2(C)[C@H]1c1ccccc1 | 8 | 10 | 5 | 47* | -65
C[C@@H]1CCCCO[C@H](CN(C)Cc2ccc3c(c2)OCO3)[C@H](C)CN([C@@H](C)CO)C(=O)c2cc(NC(=O)Nc3ccc4c(c3)OCO4)ccc2O1 | 27* | 2 | 3 | · | 37
CCCN(C)C[C@H]1OCCCC[C@@H](C)Oc2ccc(NS(=O)(=O)c3ccccc3)cc2C(=O)N([C@@H](C)CO)C[C@H]1C | 2 | 0 | 3 | · | 54*
CCC(=O)Nc1ccc2c(c1)OC[C@H](C)N(Cc1ccccc1)C[C@H](C)[C@H](OC)CN(C)C2=O | -7 | 4 | 1 | · | 11
C#CCOCCOCCOCCNc1nc(N2CCN(C(=O)Cn3cc(CCCCN)nn3)CC2)nc(N2CCN(C(=O)[C@H]([C@@H](C)CC)n3cc(CCCCN)nn3)CC2)n1 | 26* | 1 | -10 | 0 | 45
O=C(NCc1ccc2c(c1)OCO2)c1nc(S(=O)(=O)Cc2ccccc2F)ncc1Cl | -4 | 33* | -3 | -18 | -27
C[C@H](CO)N1C[C@H](C)[C@@H](CN(C)C(=O)[C@H](Cc2ccccc2)N(C)C)OCc2ccccc2-c2c(n(C)c3ccccc23)C1=O | 37* | 3 | 2 | · | 11
Cc1ccccc1-n1sc2cc(F)ccc2c1=O | -12 | 40* | 3 | -1 | -9
CCn1cc(/C=C(\NC(=O)c2cc(OC)c(OC)c(OC)c2)C(=O)NCCCN2CCOCC2)c2ccccc21 | 25* | -19 | · | 5 | -14
C[C@@H]1CCCCO[C@H](CN(C)C)[C@@H](C)CN([C@@H](C)CO)C(=O)c2cc(NS(=O)(=O)c3ccc(F)cc3)ccc2O1 | · | -3 | · | · | ·
CN(C)S(=O)(=O)c1cccc(-c2csc(=Nc3ccccc3)n2CCCN2CCOCC2)c1 | 32* | -4 | -4 | -5 | 5
C[C@@H]1CN([C@@H](C)CO)C(=O)Cc2cc(NC(=O)CCCN(C)C)ccc2O[C@@H]1CN(C)Cc1ccc(Oc2ccccc2)cc1 | 28* | · | · | · | 39
CC(C)C#Cc1ccc2c(c1)O[C@@H](CN(C)Cc1cccnc1)[C@H](C)CN([C@@H](C)CO)S2(=O)=O | 12 | 4 | -10 | · | -1
CC(C)[N+]1=C2C=CC=CC=C2SC12C([N+](=O)[O-])=CC(=[N+]([O-])[O-])C=C2[N+](=O)[O-] (centres undefined) | 29* | 5 | -3 | 15 | 0
CC(=O)N[C@@H]1CC[C@@H](CC(=O)NCc2ccc(Cl)cc2)O[C@H]1CO | -11 | · | -4 | · | -4

Assay outcomes deposited in PubChem by Broad Institute.
